# Test results: PMC4170804 (Bioorganic & medicinal chemistry, 2013)
# Read-outs that look alike come from different tables or passages of the source.
# What was measured:
# L1210 cells = test: Antiproliferative assay, murine leukemia L1210 cells; assay type: cell-based; details: Mus musculus, L1210, 48 h, read-out: IC50 ± SD, L1210
# FM3A/0 cells = test: Antiproliferative assay, murine mammary carcinoma FM3A/0 cells; assay type: cell-based; details: for IC50: read-out: IC50 ± SD, FM3A/0
# Molt4/C8 cells = test: Antiproliferative assay, human T-leukemia Molt4/C8 cells; assay type: cell-based; details: for IC50: Homo sapiens, Molt4/C8, 48 h, read-out: IC50 ± SD, Molt4/C8
# HeLa cells [1] = test: Antiproliferative assay, human cervix carcinoma HeLa cells; assay type: cell-based; details: 48 h, read-out: IC50 ± SD, HeLa
# CEM/0 cells = test: Antiproliferative assay, human T-leukemia CEM/0 cells; assay type: cell-based; details: read-out: IC50 ± SD, CEM/0, 48 h, Coulter counter
# tubulin = test: Inhibition of [3H]colchicine binding to tubulin; design: species or system bovine; details: for Colchicine binding % ± SD (inhibition of [3H]colchicine binding): tubulin 1 µM, colchicine 5 µM, tested compound 5 µM
# [2] = tested on: human pancreatic tumor (MIA PaCa-2) cells; details: cited from earlier work
# [3] = tested on: epithelial carcinoma (A431) cells; details: cited from earlier work
# Jurkat cells [4] = test: Antiproliferative assay, T-leukemia Jurkat; assay type: cell-based; details: Homo sapiens, read-out: IC50 ±SD, Jurkat
# Outline: (§1)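 Cells were seeded at 300,000–500,000 cells/mL and mixed 1:1 with serial dilutions of test compound. They were incubated 48 h at 37 °C, and cell number was counted with a Coulter counter.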
# Raji cells = test: Antiproliferative assay, B-cell lymphoma Raji; assay type: cell-based; details: Homo sapiens, read-out: IC50 ±SD, Raji
# Outline: as §1
# HOS, OST TK- cells = test: Antiproliferative assay, osteosarcoma HOS, OST TK-; assay type: cell-based; details: Homo sapiens, read-out: IC50 ±SD, HOS, OST TK-
# Outline: as §1
# MCF-7 cells = test: Antiproliferative assay, mammary carcinoma MCF-7; assay type: cell-based; details: Homo sapiens, MCF7, read-out: IC50 ±SD, MCF-7
# Outline: as §1
# PC-3 cells = test: Antiproliferative assay, prostate PC-3; assay type: cell-based; details: Homo sapiens, PC-3, read-out: IC50 ±SD, PC-3
# Outline: as §1
# bovine brain tubulin = test: Inhibition of tubulin polymerization; assay type: biochemical; details: greater than that of 1
# HeLa cells [5] = test: Flow cytometric cell cycle analysis, HeLa; assay type: cell-based, human; details: 24 h
# Outline: (§2)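 Exponentially growing cells (5 × 105 for HeLa) were exposed to test compound at 15–250 nM for 24 h. Cells were fixed in ice-cold 70% ethanol, then treated with lysis buffer containing RNase A and 0.1% Triton X-100. After propidium iodide staining, DNA content was analysed by flow cytometry for cell-cycle distribution. Values are mean ± SEM of three independent experiments.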
# Jurkat cells [6] = test: Flow cytometric cell cycle analysis, Jurkat; assay type: cell-based, human; details: 24 h
# Outline: as §2
# [7] = tested on: cyclin B, p-cdc2 Y15, cdc25C in HeLa cells; test: Western blot of G2/M regulatory proteins in HeLa cells; assay type: cell-based, human
# Outline: (§3)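 HeLa cells were treated with test compound for 24 or 48 h, washed twice in ice-cold PBS, and lysed on ice for 30 min. Lysis buffer was T-PER with 300 mM NaCl, 1 mM orthovanadate, 2 mM AEBSF and protease inhibitors. Lysates were cleared at 15,000g (4 °C, 10 min). 20 µg protein went to SDS–PAGE, PVDF transfer and overnight blocking. Primary antibodies ran 2 h at room temperature, then HRP secondary and ECL. Membranes were stripped and reprobed for β-actin as loading control.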
# HeLa cells [8] = test: Annexin-V/PI apoptosis assay; assay type: cell-based, human; details: 24 h, further increased at 48 h even at 15 nM
# HeLa cells [9] = test: Mitochondrial membrane potential; assay type: cell-based, human; details: 24 or 48 h
# HeLa cells [10] = test: Mitochondrial ROS production; assay type: cell-based, human; details: 24 or 48 h, versus control cells
# [11] = tested on: cleaved caspase-3, cleaved caspase-9, PARP, Bcl-2, Mcl-1, XIAP in HeLa cells; test: Western blot of caspases, PARP, Bcl-2, Mcl-1, XIAP in HeLa cells; assay type: cell-based, human
# Outline: as §3
# [12] = tested on: panel of human and murine tumor cell lines; test: Antiproliferative activity, panel of human and murine tumor cell lines; assay type: cell-based
# Outline: as §1
# [13] = tested on: panel of human cancer cell lines; test: Antiproliferative activity, panel of additional human cancer cell lines; assay type: cell-based; details: read-out: IC50 values against additional human cancer cell lines
# Outline: as §1
# [14] = tested on: wide panel of cancer cell lines; test: Antiproliferative activity, wide panel of cancer cell lines; assay type: cell-based; details: read-out: IC50 against a wide panel of cancer cell lines
# Outline: as §1
# [15] = at higher concentrations (range 15 to 250 nM)
compound,measurement,setting,value
"CCOC(=O)c1cc(CCc2ccc(OC)cc2)sc1N [Compound 2j, Ethyl 2-amino-5-[2-(4-methoxyphenyl)ethyl]thiophene-3-carboxylate]",IC50,L1210 cells,20 ± 10 µM
same,IC50,"FM3A/0 cells; Mus musculus, FM3A/0, 48 h",48 ± 5.2 µM
same,IC50,Molt4/C8 cells,0.34 ± 0.5 µM
same,"IC50 values in Molt4/C8, in words",Molt4/C8 cells,submicromolar
same,IC50,"HeLa cells [1]; Homo sapiens, HeLa",39 ± 0.2 µM
"COC(=O)c1c(N)sc(CCc2cc(OC)ccc2OC)c1C [Compound 2d, Methyl 2-amino-5-[2-(2,5-dimethoxyphenyl)ethyl]-4-methylthiophene-3-carboxylate]",IC50,L1210 cells,46 ± 3.2 µM
same,IC50,"FM3A/0 cells; Mus musculus, FM3A/0, 48 h",44 ± 8.1 µM
same,IC50,Molt4/C8 cells,47 ± 16 µM
same,IC50,"HeLa cells [1]; Homo sapiens, HeLa",35 ± 7.1 µM
"COc1ccccc1CCc1cc(C#N)c(N)s1 [Compound 2k, 2-Amino-5-[2-(2-methoxyphenyl)ethyl]thiophene-3-carbonitrile]",IC50,"FM3A/0 cells; Mus musculus, FM3A/0, 48 h",22 ± 3.1 µM
same,IC50,Molt4/C8 cells,2 ± 0.2 µM
same,IC50,"HeLa cells [1]; Homo sapiens, HeLa",7.8 ± 2.1 µM
"CCOC(=O)c1c(N)sc(CCc2cc(OC)ccc2OC)c1C(=O)OCC [Compound 2e, Diethyl 2-amino-5-[2-(2,5-dimethoxyphenyl)ethyl]thiophene-3,4-dicarboxylate]",IC50,L1210 cells,34 ± 3.2 µM
same,IC50,"FM3A/0 cells; Mus musculus, FM3A/0, 48 h",33 ± 9.1 µM
same,IC50,Molt4/C8 cells,24 ± 2.2 µM
"N#Cc1cc(CCc2ccccc2)sc1N [Compound 2m, 2-Amino-5-phenylethylthiophene-3-carbonitrile]",IC50,"FM3A/0 cells; Mus musculus, FM3A/0, 48 h",62 ± 3.2 µM
same,IC50,"HeLa cells [1]; Homo sapiens, HeLa",35 ± 3.1 µM
"COC(=O)c1cc(CCc2cc(OC)ccc2OC)ccc1O [Compound 1, reference compound]",fold less active in FM3A cells than the other cell lines examined,FM3A/0 cells; FM3A vs other cell lines,about 30 fold
same,IC50,"FM3A/0 cells; murine mammary carcinoma FM3A/0, 48 h, Coulter counter",13 ± 0.2 µM
same,IC50,CEM/0 cells,0.44 ± 0.01 µM
same,IC50,"HeLa cells [1]; human cervix carcinoma HeLa, Coulter counter",0.41 ± 0.08 µM
same,Colchicine binding % ± SD (inhibition of [3H]colchicine binding),tubulin,52 ± 4%
same,"antiproliferative activity, MIA PaCa-2",[2],active at low micromolar concentrations
same,"antiproliferative activity, A431",[3],active at low micromolar concentrations
"COc1ccc(OC)c(CCc2cc(C#N)c(N)s2)c1 [Compound 2c, 2-Amino-5-[2-(2,5-dimethoxyphenyl)ethyl]thiophene-3-carbonitrile]",IC50,"FM3A/0 cells; Mus musculus, FM3A/0, 48 h",0.056 ± 0.004 µM
same,IC50,Jurkat cells [4],0.012 ± 0.008 µM
same,IC50,Raji cells,0.064 ± 0.025 µM
same,IC50,"HOS, OST TK- cells",0.024 ± 0.013 µM
same,IC50,MCF-7 cells,0.025 ± 0.001 µM
same,IC50,PC-3 cells,0.025 ± 0.013 µM
same,tubulin assembly inhibitory activity relative to 1,bovine brain tubulin,3 fold
same,inhibition of colchicine binding relative to 1,tubulin; more active than 1,1.5 fold
same,Colchicine binding % ± SD (inhibition of [3H]colchicine binding),tubulin,84 ± 5%
same,lowest concentration with a rise in G2/M cells,HeLa cells [5],30 nM
same,cells arrested in G2/M,HeLa cells [5]; [15],more than 80%
same,lowest concentration with a rise in G2/M cells,Jurkat cells [6],30 nM
same,cells arrested in G2/M,Jurkat cells [6]; [15],more than 80%
same,cyclin B1 expression,"[7]; 50 and 100 nM, 24 and 48 h",marked increase in cyclin B1 expression
same,cdc25C phosphorylation state / expression,"[7]; 50 and 100 nM, 24 h and 48 h",slower migrating forms of phosphatase cdc25C appeared at 24 h
same,phosphorylation of cdc2 (Tyr15),[7]; after 24 h,dramatic de-phosphorylation of cdc2 (Tyr15)
same,annexin-V positive cells (apoptosis),HeLa cells [8],accumulation of annexin-V positive cells in a concentration-dependent manner
same,"cells with depolarized mitochondria (Δψmt, JC-1)",HeLa cells [9],time and concentration-dependent increase in the proportion of cells with depolarized mitochondria
same,"ROS production (HE, H2-DCFDA)",HeLa cells [10],induced the production of significant amounts of ROS
same,caspase-9 activation,"[11]; 50 and 100 nM, 24 h",early activation of caspase-9 at 24 h
same,caspase-3 and PARP activation,"[11]; 50 and 100 nM, 48 h",activation of caspase-3 and of the caspase-3 substrate PARP
same,expression of anti-apoptotic proteins Bcl-2 and Mcl-1,[11]; both concentrations used (50 and 100 nM),remarkably reduced after a 24 h and disappeared after a 48 h treatment
same,expression of XIAP,[11]; concomitant with caspase activation,strongly reduced
same,enhancement of antiproliferative activity with respect to 1,[12]; in four cell lines,3–230 fold
same,IC50,[12]; read-out: IC50 values against panel of human and murine tumor cell lines,0.035 to 0.13 µM
same,IC50,[13],0.012 to 0.086 µM
same,IC50,[14],0.017 to 0.13 µM
"COC(=O)c1cc(CCc2cc(OC)ccc2OC)sc1N [Compound 2a, Methyl 2-amino-5-[2-(2,5-dimethoxyphenyl)ethyl]thiophene-3-carboxylate]",IC50,L1210 cells,1.8 ± 0.1 µM
same,IC50,"FM3A/0 cells; Mus musculus, FM3A/0, 48 h",2.3 ± 0.6 µM
same,"IC50 values in Molt4/C8, in words",Molt4/C8 cells,submicromolar
same,IC50,"HeLa cells [1]; Homo sapiens, HeLa",0.77 ± 0.17 µM
same,Colchicine binding % ± SD (inhibition of [3H]colchicine binding),tubulin,52 ± 0.9%
"COC(=O)c1cc(-c2cc(OC)ccc2OC)sc1N [Compound 2n, Methyl 2-amino-5-(2,5-dimethoxyphenyl)thiophene-3-carboxylate]",IC50,L1210 cells,50 ± 5.2 µM
same,IC50,"FM3A/0 cells; Mus musculus, FM3A/0, 48 h",52 ± 1 µM
same,IC50,"HeLa cells [1]; Homo sapiens, HeLa",37 ± 6.1 µM
"COc1ccc(CCc2cc(C#N)c(N)s2)cc1 [Compound 2l, 2-Amino-5-[2-(4-methoxyphenyl)ethyl]thiophene-3-carbonitrile]",IC50,"FM3A/0 cells; Mus musculus, FM3A/0, 48 h",31 ± 27 µM
same,IC50,"HeLa cells [1]; Homo sapiens, HeLa",19 ± 13 µM
"CCOC(=O)c1cc(CCc2cc(OC)ccc2OC)sc1N [Compound 2b, Ethyl 2-amino-5-[2-(2,5-dimethoxyphenyl)ethyl]thiophene-3-carboxylate]",IC50,"FM3A/0 cells; Mus musculus, FM3A/0, 48 h",1.9 ± 0.5 µM
same,IC50,Molt4/C8 cells,1.1 ± 0.1 µM
same,IC50,"HeLa cells [1]; Homo sapiens, HeLa",0.31 µM
same,Colchicine binding % ± SD (inhibition of [3H]colchicine binding),tubulin,46 ± 0.9%
"COC(=O)c1cc(CCc2ccccc2OC)sc1N [Compound 2f, Methyl 2-amino-5-[2-(2-methoxyphenyl)ethyl]thiophene-3-carboxylate]",IC50,L1210 cells,17 ± 5.3 µM
same,IC50,"FM3A/0 cells; Mus musculus, FM3A/0, 48 h",34 ± 5.6 µM
same,IC50,"HeLa cells [1]; Homo sapiens, HeLa",15 ± 1.3 µM
"CCOC(=O)c1cc(CCc2ccccc2OC)sc1N [Compound 2i, Ethyl 2-amino-5-[2-(2-methoxyphenyl)ethyl]thiophene-3-carboxylate]",IC50,"FM3A/0 cells; Mus musculus, FM3A/0, 48 h",53 ± 7.2 µM
same,IC50,Molt4/C8 cells,6.9 ± 0.8 µM
same,IC50,"HeLa cells [1]; Homo sapiens, HeLa",45 ± 6.2 µM
"COC(=O)c1cc(CCc2ccc(OC)cc2C)sc1N [Compound 2h, Methyl 2-amino-5-[2-(4-methoxy-2-methylphenyl)ethyl]thiophene-3-carboxylate]",IC50,"FM3A/0 cells; Mus musculus, FM3A/0, 48 h",45 ± 16 µM
"COc1ccc(OC)c(-c2cc(C#N)c(N)s2)c1 [Compound 2o, 2-Amino-5-(2,5-dimethoxyphenyl)thiophene-3-carbonitrile]",IC50,L1210 cells,76 ± 3.2 µM
same,IC50,"HeLa cells [1]; Homo sapiens, HeLa",71 ± 20 µM
